ChEMBL document CHEMBL1157314, “Antibacterial, partially acetylated oligorhamnosides from Cleistopholis patens” (2006)
The source made the active and inactive calls.

What was measured:
Assay type in all cases: functional
Staphylococcus aureus [1] = assay: Antibacterial activity against linezolid-resistant Staphylococcus aureus 106-12591A isolate after 24 hrs by broth microdilution method
Procedure, shortened: (§1)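 Broth microdilution following NCCLS M7-A6 (2003), with inoculum at the recommended densities. Isolates were placed into panel wells with an autoinoculator and grown in cation-adjusted Mueller-Hinton broth at 35°C in ambient air for overnight to 24 h. Panels were read by eye, and the MIC was taken as no visible growth.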

Staphylococcus aureus [2] = assay: Antibacterial activity against methicillin-resistant Staphylococcus aureus ATCC 33591 after 24 hrs by broth microdilution method; conditions: for MIC: ATCC 33591, 24 h; procedure, shortened: as §1
Staphylococcus aureus [3] = assay: Antibacterial activity against methicillin-resistant Staphylococcus aureus 78-13607A after 24 hrs by broth microdilution method; procedure, shortened: as §1
Staphylococcus aureus [4] = assay: Antibacterial activity against oxacillin-susceptible Staphylococcus aureus ATCC 29213 after 24 hrs by broth microdilution method; conditions: ATCC 29213, 24 h; procedure, shortened: as §1
Staphylococcus aureus [5] = assay: Antibacterial activity against oxacillin-resistant Staphylococcus aureus ATCC 33591 after 24 hrs by broth microdilution method; conditions: ATCC 33591, 24 h; procedure, shortened: as §1
[6] = test system: Staphylococcus epidermidis; assay: Antibacterial activity against oxacillin-susceptible Staphylococcus epidermidis isolate 12-1788A isolate after 24 hrs by broth microdilution method
[7] = test system: Staphylococcus haemolyticus; assay: Antibacterial activity against oxacillin-resistant Staphylococcus haemolyticus 107-1240C isolate after 24 hrs by broth microdilution method; procedure, shortened: as §1
Enterococcus faecalis [8] = assay: Antibacterial activity against ampicillin and vancomycin-susceptible Enterococcus faecalis ATCC 29212 after 24 hrs by broth microdilution method; conditions: ATCC 29212, 24 h; procedure, shortened: as §1
Enterococcus faecium [9] = assay: Antibacterial activity against ampicillin and vancomycin-resistant Enterococcus faecium 24-45A isolate after 24 hrs by broth microdilution method; procedure, shortened: as §1
Streptococcus pneumoniae [10] = assay: Antibacterial activity against penicillin-intermediate resistant Streptococcus pneumoniae ATCC 49619 after 24 hrs by broth microdilution method; conditions: ATCC 49619, 24 h; procedure, shortened: as §1
Streptococcus pneumoniae [11] = assay: Antibacterial activity against penicillin-resistant Streptococcus pneumoniae 33-50B isolate after 24 hrs by broth microdilution method; procedure, shortened: as §1
Corynebacterium jeikeium = assay: Antibacterial activity against Corynebacterium jeikeium 15-196A isolate after 24 hrs by broth microdilution method
Procedure, shortened: (§2)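 Broth microdilution following NCCLS M7-A6 (2003) inocula; isolates transferred aseptically into panel wells with an autoinoculator; cation-adjusted Mueller-Hinton broth; incubated overnight to 24 h at 35°C in ambient air; panels read by eye, MIC taken as lowest concentration with no visible growth.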

Bacillus cereus = assay: Antibacterial activity against Bacillus cereus 24-59A isolate after 24 hrs by broth microdilution method
Streptococcus pyogenes = assay: Antibacterial activity against erythromycin-resistant Streptococcus pyogenes 91-8747 isolate after 24 hrs by broth microdilution method; procedure, shortened: as §1
Streptococcus mitis = assay: Antibacterial activity against penicillin-resistant Streptococcus mitis 61-2900C isolate after 24 hrs by broth microdilution method; procedure, shortened: as §1
Pseudomonas aeruginosa = assay: Antibacterial activity against sPseudomonas aeruginosa ATCC 27853 after 24 hrs by broth microdilution method; conditions: ATCC 27853, 24 h; procedure, shortened: as §2
Escherichia coli = assay: Antibacterial activity against sEscherichia coli ATCC 25922 after 24 hrs by broth microdilution method; conditions: ATCC 25922, 24 h; procedure, shortened: as §2
Staphylococcus aureus [12] = assay: Antibacterial activity against mupirocin-resistant Staphylococcus aureus 4-90A isolate after 24 hrs by broth microdilution method; procedure, shortened: as §1
Staphylococcus aureus [13] = assay: Antibacterial activity against quinupristin/dalfopristin-resistant Staphylococcus aureus 300-12053A isolate after 24 hrs by broth microdilution method; procedure, shortened: as §1
Staphylococcus [14] = assay: Antibacterial activity against mupirocin-resistant coagulase negative Staphylococcus 63-18A isolate after 24 hrs by broth microdilution method; procedure, shortened: as §1
Staphylococcus [15] = assay: Antibacterial activity against quinupristin/dalfopristin-resistant coagulase negative Staphylococcus 90-10840A isolate after 24 hrs by broth microdilution method; procedure, shortened: as §1
Staphylococcus [16] = assay: Antibacterial activity against coagulase negative linezolid-resistant Staphylococcus 82-1645A isolate after 24 hrs by broth microdilution method; procedure, shortened: as §1
Enterococcus faecalis [17] = assay: Antibacterial activity against vancomycin-resistant Enterococcus faecalis 48-22D isolate with vanA phenotype after 24 hrs by broth microdilution method; procedure, shortened: as §1
Enterococcus faecalis [18] = assay: Antibacterial activity against vancomycin-resistant Enterococcus faecalis 82-876D with vanB phenotype isolate after 24 hrs by broth microdilution method; procedure, shortened: as §1
Enterococcus faecalis [19] = assay: Antibacterial activity against linezolid-resistant Enterococcus faecalis 15-5341 isolate after 24 hrs by broth microdilution method; procedure, shortened: as §1
Enterococcus faecalis [20] = assay: Antibacterial activity against gentamycin and streptomycin-resistant Enterococcus faecalis 39-11D isolate after 24 hrs by broth microdilution method; procedure, shortened: as §1
Enterococcus faecium [21] = assay: Antibacterial activity against vancomycin-resistant Enterococcus faecium 103-1232D isolate with vanB phenotype after 24 hrs by broth microdilution method; procedure, shortened: as §1
Enterococcus faecium [22] = assay: Antibacterial activity against vancomycin-resistant Enterococcus faecium 15-206A isolate with vanA phenotype after 24 hrs by broth microdilution method; procedure, shortened: as §1
Enterococcus faecium [23] = assay: Antibacterial activity against linezolid-resistant Enterococcus faecium 11-4103A isolate after 24 hrs by broth microdilution method; procedure, shortened: as §1
Enterococcus faecium [24] = assay: Antibacterial activity against quinupristin/dalfopristin-resistant Enterococcus faecium 65-1208A isolate after 24 hrs by broth microdilution method; procedure, shortened: as §1
Bacillus sp. [25] = assay: Antibacterial activity against tetracycline-resistant Bacillus sp. 107-1461D isolate after 24 hrs by broth microdilution method; conditions: Bacillus sp. (in: firmicutes); procedure, shortened: as §1
Bacillus sp. [26] = assay: Antibacterial activity against trimethoprim/sulfamethaxazole-resistant Bacillus sp. 67-1057A isolate after 24 hrs by broth microdilution method; conditions: Bacillus sp. (in: firmicutes); procedure, shortened: as §1
Bacillus sp. [27] = assay: Antibacterial activity against erythromycin-resistant Bacillus sp. 32-2406A isolate after 24 hrs by broth microdilution method; conditions: Bacillus sp. (in: firmicutes); procedure, shortened: as §1
Streptococcus pneumoniae [28] = assay: Antibacterial activity against multidrug resistant Streptococcus pneumoniae 68-2307B isolate after 24 hrs by broth microdilution method; procedure, shortened: as §1
Streptococcus pneumoniae [29] = assay: Antibacterial activity against erythromycin and clindamycin-resistant Streptococcus pneumoniae 4-38B isolate after 24 hrs by broth microdilution method; procedure, shortened: as §1
Streptococcus pneumoniae [30] = assay: Antibacterial activity against erythromycin-resistant and clindamycin-susceptible Streptococcus pneumoniae 35-405B isolate after 24 hrs by broth microdilution method; procedure, shortened: as §1
Streptococcus pneumoniae [31] = assay: Antibacterial activity against levofloxacin-resistant Streptococcus pneumoniae 2-2784A isolate after 24 hrs by broth microdilution method; procedure, shortened: as §1
Corynebacterium sp. [32] = assay: Antibacterial activity against doxycyclin-resistant Corynebacterium sp. 105-1513C isolate after 24 hrs by broth microdilution method; procedure, shortened: as §1
Corynebacterium sp. [33] = assay: Antibacterial activity against streptomycin-resistant Corynebacterium sp. 61-5454A isolate after 24 hrs by broth microdilution method; procedure, shortened: as §1
Corynebacterium sp. [34] = assay: Antibacterial activity against rifampin-resistant Corynebacterium sp. 58-9161A isolate after 24 hrs by broth microdilution method; procedure, shortened: as §1
Streptococcus [35] = assay: Antibacterial activity against erythromycin and clindamycin-resistant beta-haemolytic sStreptococcus 91-526D isolate after 24 hrs by broth microdilution method; procedure, shortened: as §1
Streptococcus [36] = assay: Antibacterial activity against erythromycin-resistant and clindamycin-susceptible beta-haemolytic sStreptococcus 109-820D isolate after 24 hrs by broth microdilution method; procedure, shortened: as §1
Streptococcus [37] = assay: Antibacterial activity against levofloxacin-resistant beta-haemolytic sStreptococcus 19-756A isolate after 24 hrs by broth microdilution method; procedure, shortened: as §1
Streptococcus [38] = assay: Antibacterial activity against mupirocin-resistant viridans group sStreptococcus 32-2395A isolate after 24 hrs by broth microdilution method; procedure, shortened: as §1
Streptococcus [39] = assay: Antibacterial activity against levafloxacin-resistant viridans group Streptococcus 107-6380A isolate after 24 hrs by broth microdilution method; procedure, shortened: as §1
Streptococcus [40] = assay: Antibacterial activity against linezolid-resistant viridans group Streptococcus 27-2832A isolate after 24 hrs by broth microdilution method; procedure, shortened: as §1
Streptococcus [41] = assay: Antibacterial activity against multidrug-resistant viridans group Streptococcus 58-1602D isolate after 24 hrs by broth microdilution method; procedure, shortened: as §1

CCCCCCCCCCCCO[C@@H]1O[C@@H](C)[C@H](O[C@@H]2O[C@@H](C)[C@H](OC(C)=O)[C@@H](O[C@@H]3O[C@@H](C)[C@H](OC(C)=O)[C@@H](O)[C@H]3OC(C)=O)[C@H]2O)[C@@H](O)[C@H]1O
8 µg/mL: MIC (Staphylococcus aureus [2]) | MIC (Staphylococcus aureus [3]) | MIC (Streptococcus pneumoniae [10]) | MIC (Streptococcus pneumoniae [11]) | MIC (Streptococcus pyogenes) | MIC (Streptococcus mitis) | MIC (Corynebacterium sp. [32]) | MIC (Corynebacterium sp. [33]) | MIC (Corynebacterium sp. [34])
2 µg/mL: MIC (Staphylococcus aureus [1]) | MIC (Staphylococcus aureus [4]) | MIC (Staphylococcus aureus [5]) | MIC (Enterococcus faecium [9]) | MIC (Bacillus cereus) | MIC (Staphylococcus aureus [12]) | MIC (Staphylococcus aureus [13]) | MIC (Staphylococcus [14]) | MIC (Staphylococcus [15]) | MIC (Staphylococcus [16]) | MIC (Enterococcus faecalis [17]) | MIC (Enterococcus faecalis [18]) | MIC (Enterococcus faecalis [19]) | MIC (Enterococcus faecalis [20]) | MIC (Enterococcus faecium [21]) | MIC (Enterococcus faecium [22]) | MIC (Enterococcus faecium [23]) | MIC (Enterococcus faecium [24]) | MIC (Bacillus sp. [25]) | MIC (Bacillus sp. [26]) | MIC (Bacillus sp. [27])
4 µg/mL: MIC [6] | MIC [7] | MIC (Enterococcus faecalis [8]) | MIC (Streptococcus pneumoniae [28]) | MIC (Streptococcus pneumoniae [29]) | MIC (Streptococcus pneumoniae [30]) | MIC (Streptococcus pneumoniae [31]) | MIC (Streptococcus [35]) | MIC (Streptococcus [36]) | MIC (Streptococcus [37]) | MIC (Streptococcus [38]) | MIC (Streptococcus [39]) | MIC (Streptococcus [40]) | MIC (Streptococcus [41])
> 32 µg/mL: MIC (Corynebacterium jeikeium) | MIC (Pseudomonas aeruginosa) | MIC (Escherichia coli)

C/C(=C\C(=O)OCCCCCCCCC(=O)O)C[C@@H]1OC[C@H](C[C@@H]2O[C@H]2[C@@H](C)[C@H](C)O)[C@@H](O)[C@H]1O
active: Activity (Staphylococcus aureus [2]) | Activity (Staphylococcus aureus [3])

CCCCCCCCCCCCO[C@@H]1O[C@@H](C)[C@H](O[C@@H]2O[C@@H](C)[C@H](OC(C)=O)[C@@H](O[C@@H]3O[C@@H](C)[C@H](OC(C)=O)[C@@H](O[C@@H]4O[C@@H](C)[C@H](O)[C@@H](OC(C)=O)[C@H]4O)[C@H]3OC(C)=O)[C@H]2O)[C@@H](O)[C@H]1O
16 µg/mL: MIC (Staphylococcus aureus [3])
8 µg/mL: MIC (Staphylococcus aureus [2])
